Residues, ends and D or L forms follow the SMILES beside them.
Legend:
[1] = Retention time of the compound measured over 30 mins at flow rate of 1 mL/min by HPLC; assay type: physicochemical; details: 0.5 h
Procedure, shortened: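 Reversed-phase analytical HPLC or LC−MS on a SymmetryShield RP18 column (5 μm, 4.6 × 150 mm). Gradient 10−60% B over 30 min at 1 mL/min; A = 0.1% TFA in water, B = 0.1% TFA in acetonitrile.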

[2] = Retention time of the compound measured over 15 mins at flow rate of 1 mL/min by HPLC

Compound	Retention_time [1]	Retention_time [2]
CSCC[C@@H]1NC(=O)CNC(=O)[C@H](CCC(=O)O)NC(=O)[C@@H]2CSSC[C@H](NC(=O)[C@@H](N)Cc3ccc(O)cc3)C(=O)N[C@@H](CCC(N)=O)C(=O)N[C@@H](CCCCN)C(=O)N[C@@H](Cc3c[nH]c4ccccc34)C(=O)N[C@@H](CCSC)C(=O)N[C@@H](Cc3c[nH]c4ccccc34)C(=O)N[C@@H]([C@@H](C)O)C(=O)N[C@H]3CSSC[C@H](NC(=O)[C@H](C(C)C)NC1=O)C(=O)N[C@@H](CCCNC(=N)N)C(=O)N[C@@H](CC(C)C)C(=O)N[C@@H](Cc1c[nH]c4ccccc14)C(=O)N[C@H](C(=O)N[C@@H](CCCCN)C(=O)N[C@@H](CCCCN)C(=O)N[C@@H](CCCCN)C(=O)N[C@@H](CC(C)C)C(=O)N[C@@H](Cc1c[nH]c4ccccc14)C(=O)O)CSSC[C@H](NC(=O)[C@H](CCCCN)NC(=O)[C@H](CCCNC(=N)N)NC(=O)[C@H](CCC(=O)O)NC(=O)[C@H](CO)NC(=O)[C@H](CC(=O)O)NC3=O)C(=O)N2	14.54 min	9.35 min
CSCC[C@@H]1NC(=O)CNC(=O)[C@H](CCC(=O)O)NC(=O)[C@@H]2CSSC[C@H](NC(=O)[C@@H](N)Cc3ccc(O)cc3)C(=O)N[C@@H](CCC(N)=O)C(=O)N[C@@H](CCCCN)C(=O)N[C@@H](Cc3c[nH]c4ccccc34)C(=O)N[C@@H](CCSC)C(=O)N[C@@H](Cc3c[nH]c4ccccc34)C(=O)N[C@@H]([C@@H](C)O)C(=O)N[C@H]3CSSC[C@H](NC(=O)[C@H](C(C)C)NC1=O)C(=O)N[C@@H](CCCNC(=N)N)C(=O)N[C@@H](CC(C)C)C(=O)N[C@@H](Cc1c[nH]c4ccccc14)C(=O)N[C@H](C(=O)N[C@@H](CCCCN)C(=O)N[C@@H](CCCCN)C(=O)N[C@@H](CCCCN)C(=O)N[C@@H](CC(C)C)C(=O)N[C@@H](Cc1c[nH]c4ccccc14)C(N)=O)CSSC[C@H](NC(=O)[C@H](CCCCN)NC(=O)[C@H](CCCNC(=N)N)NC(=O)[C@H](CCC(=O)O)NC(=O)[C@H](CO)NC(=O)[C@H](CC(=O)O)NC3=O)C(=O)N2	14.78 min	9 min
[H][C@]12CSSC[C@@H](C(=O)N[C@@H](CCCCN)C(=O)N[C@@H](CCCCN)C(=O)N[C@H](C(=O)N[C@H](C(=O)O)[C@@H](C)CC)[C@@H](C)CC)NC(=O)[C@H](Cc3c[nH]c4ccccc34)NC(=O)[C@H](CC(C)C)NC(=O)[C@H](CCCNC(=N)N)NC(=O)[C@]3([H])CSSC[C@]([H])(NC(=O)[C@]([H])([C@@H](C)O)NC(=O)[C@H](Cc4c[nH]c5ccccc45)NC(=O)[C@H](CCSC)NC(=O)[C@H](Cc4c[nH]c5ccccc45)NC(=O)[C@H](CCCCN)NC(=O)[C@H](CCC(N)=O)NC(=O)[C@@H](NC(=O)[C@@H](N)Cc4ccc(O)cc4)CSSC[C@]([H])(NC1=O)C(=O)N[C@@H](CCC(=O)O)C(=O)NCC(=O)N[C@@H](CC(C)C)C(=O)N[C@@H](C(C)C)C(=O)N3)C(=O)N[C@@H](CC(=O)O)C(=O)N[C@@H](CO)C(=O)N[C@@H](C)C(=O)N[C@@H](CCCNC(=N)N)C(=O)N[C@@H](CCCCN)C(=O)N2 (HELM PEPTIDE1{Y.C.Q.K.W.M.W.T.C.D.S.A.R.K.C.C.E.G.L.V.C.R.L.W.C.K.K.I.I}$PEPTIDE1,PEPTIDE1,2:R3-16:R3|PEPTIDE1,PEPTIDE1,9:R3-21:R3|PEPTIDE1,PEPTIDE1,15:R3-25:R3$$$V2.0)	12.58 min	7.9 min

Source: ChEMBL document CHEMBL3351726 (J Med Chem, 2014)
